Data set [1] has as its target T1, Receptor tyrosine-protein kinase erbB-2 (Homo sapiens, UniProt P04626). Briefly: Dissociation constant for peptide inhibitor binding to HER2 receptor. The method in brief:
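Surface plasmon resonance at 25 °C. Recombinant HER2 ectodomain–human IgG Fc fusion was amine-coupled to the sensor chip to 3500 RU. A blank reference surface was subtracted. Peptides were injected at variable concentrations at 20 µL/min, with 240 s association and 300 s dissociation. Signals were buffer-subtracted and fitted to a pseudo-first-order model, and KD was taken as koff/kon.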

The target in data set [2] is T1, Receptor tyrosine-protein kinase erbB-2. The data set can be described thus: Kinetic constant for peptide inhibitor binding to HER2 receptor. The gist of the method:
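Surface plasmon resonance at 25 °C. HER2 ectodomain–human IgG Fc fusion was amine-coupled (EDC/NHS, 40 ng/mL in 10 mM NaOAc pH 5.0) to 3500 RU, with a blank reference surface. Peptides were flowed at variable concentrations at 20 µL/min, with 240 s association and 300 s dissociation. Signals were reference- and buffer-subtracted, and kon, koff and KD (koff/kon) were fitted to a pseudo-first-order model.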

Data set [3] in a line: Solubility in the PBS buffer at 1 mg/mL; Limited solubility. The format is physicochemical.
Data set [4] can be described thus: Inhibition of T6-17 cell proliferation. The data set is classed as functional, Mus musculus. Further details: concentration or dose not given beside the values. The gist of the method:
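T6-17 cells (NIH3T3 engineered to overexpress human HER2) seeded overnight at 1000/well in DMEM with 10% FBS, then cultured 48 h in fresh medium with peptide at 1 µg/mL. MTT (5 mg/mL in PBS) added, 2 h at 37 °C. SDS/DMF extraction buffer (pH 4.7) added, overnight at 37 °C, then OD 600 nm read. Each value is the mean of at least four samples.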

A short description of data set [5]: Solubility in the PBS buffer at 1 mg/mL; Good solubility. The data set is classed as physicochemical.

Structures are written as SMILES. Positions of bridges follow the written chain, without caps; N, C: chain ends. Residues, ends and D or L forms follow the SMILES beside them.

T1 sequence (P04626 whole entry, the tested form may be a part): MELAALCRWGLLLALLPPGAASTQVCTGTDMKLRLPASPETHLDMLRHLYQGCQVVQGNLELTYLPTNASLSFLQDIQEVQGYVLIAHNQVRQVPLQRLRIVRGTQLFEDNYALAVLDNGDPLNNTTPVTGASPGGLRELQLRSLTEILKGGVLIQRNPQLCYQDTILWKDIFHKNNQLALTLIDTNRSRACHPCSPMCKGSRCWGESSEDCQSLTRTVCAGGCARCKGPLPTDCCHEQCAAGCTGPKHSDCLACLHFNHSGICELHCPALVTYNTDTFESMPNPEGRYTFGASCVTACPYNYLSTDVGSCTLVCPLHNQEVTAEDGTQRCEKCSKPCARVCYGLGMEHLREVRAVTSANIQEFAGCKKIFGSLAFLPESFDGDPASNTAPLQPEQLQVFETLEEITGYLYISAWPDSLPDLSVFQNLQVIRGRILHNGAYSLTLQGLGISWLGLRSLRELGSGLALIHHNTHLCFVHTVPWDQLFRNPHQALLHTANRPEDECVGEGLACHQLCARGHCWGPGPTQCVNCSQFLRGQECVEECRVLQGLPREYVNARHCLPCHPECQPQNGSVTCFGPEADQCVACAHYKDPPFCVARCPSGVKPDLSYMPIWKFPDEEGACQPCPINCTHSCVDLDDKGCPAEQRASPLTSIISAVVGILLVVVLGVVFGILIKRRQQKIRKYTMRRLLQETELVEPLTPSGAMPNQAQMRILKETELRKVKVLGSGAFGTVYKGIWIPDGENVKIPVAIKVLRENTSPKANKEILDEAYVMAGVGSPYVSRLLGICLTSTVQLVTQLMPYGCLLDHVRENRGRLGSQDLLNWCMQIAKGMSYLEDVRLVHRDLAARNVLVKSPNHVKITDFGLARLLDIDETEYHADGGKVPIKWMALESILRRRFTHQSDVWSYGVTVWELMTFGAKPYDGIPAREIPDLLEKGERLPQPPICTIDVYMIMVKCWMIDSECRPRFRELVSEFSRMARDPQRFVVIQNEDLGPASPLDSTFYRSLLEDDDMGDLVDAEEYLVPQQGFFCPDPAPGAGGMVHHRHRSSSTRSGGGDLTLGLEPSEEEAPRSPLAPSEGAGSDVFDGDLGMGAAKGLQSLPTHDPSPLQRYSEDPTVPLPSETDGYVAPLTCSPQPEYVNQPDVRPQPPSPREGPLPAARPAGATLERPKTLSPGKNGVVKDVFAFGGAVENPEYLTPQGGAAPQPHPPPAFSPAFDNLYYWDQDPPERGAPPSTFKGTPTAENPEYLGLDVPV

Take `CSCC[C@H](NC(=O)[C@H](Cc1ccc(O)cc1)NC(=O)[C@@H]1CSSC[C@H](NC(=O)[C@@H](N)Cc2ccccc2)C(=O)N[C@@H](CC(=O)O)C(=O)NCC(=O)N[C@@H](Cc2ccccc2)C(=O)N[C@@H](Cc2ccc(O)cc2)C(=O)N[C@@H](C)C(=O)N1)C(=O)N[C@@H](CC(=O)O)C(=O)N[C@H](C(=O)O)C(C)C` (stereo in doubt; 9) [listing 1 of 2 here]: binding in data set [1] was put at a Kd of 3.56 µM.

In data set [2], `CSCC[C@H](NC(=O)[C@H](Cc1ccc(O)cc1)NC(=O)[C@@H]1CSSC[C@H](NC(=O)[C@@H](N)Cc2ccccc2)C(=O)N[C@@H](CC(=O)O)C(=O)NCC(=O)N[C@@H](Cc2ccccc2)C(=O)N[C@@H](Cc2ccc(O)cc2)C(=O)N[C@@H](C)C(=O)N1)C(=O)N[C@@H](CC(=O)O)C(=O)N[C@H](C(=O)O)C(C)C` (stereo in doubt; 2) [listing 1 of 2 here] showed a k off of 0.000643 s⁻¹ and a k on of 990 M⁻¹ s⁻¹.

Regarding `CSCC[C@H](NC(=O)[C@H](Cc1ccc(O)cc1)NC(=O)[C@@H]1CSSC[C@H](NC(=O)[C@@H](N)Cc2ccccc2)C(=O)N[C@@H](CC(=O)O)C(=O)NCC(=O)N[C@@H](Cc2ccccc2)C(=O)N[C@@H](Cc2ccc(O)cc2)C(=O)N[C@@H](C)C(=O)N1)C(=O)N[C@@H](CC(=O)O)C(=O)N[C@H](C(=O)O)C(C)C` (stereo in doubt; 2) [listing 2 of 2 here], the S result in data set [3] is “Insoluble”. Moreover, the Inhibition (commonly the percentage by which the read-out fell short of the control) in data set [4] is reported as 22.3%.

Turning to `CSCC[C@H](NC(=O)[C@H](Cc1ccc(O)cc1)NC(=O)[C@@H]1CSSC[C@H](NC(=O)[C@@H](N)Cc2ccccc2)C(=O)N[C@@H](CC(=O)O)C(=O)NCC(=O)N[C@@H](Cc2ccccc2)C(=O)N[C@@H](Cc2ccc(O)cc2)C(=O)N[C@@H](C)C(=O)N1)C(=O)N[C@@H](CC(=O)O)C(=O)N[C@H](C(=O)O)C(C)C` (stereo in doubt; 9) [listing 2 of 2 here], in data set [2], the k off is 0.00106 s⁻¹ and the k on came to 298 M⁻¹ s⁻¹.

As for `CSCC[C@H](NC(=O)[C@H](Cc1ccc(O)cc1)NC(=O)[C@@H]1CSSC[C@H](NC(=O)[C@H](Cc2ccccc2)NC(=O)CN)C(=O)N[C@@H](CC(=O)O)C(=O)NCC(=O)N[C@@H](Cc2ccccc2)C(=O)N[C@@H](Cc2ccc(O)cc2)C(=O)N[C@@H](C)C(=O)N1)C(=O)N[C@@H](CC(=O)O)C(=O)N[C@H](C(=O)O)C(C)C` (H-GFCDGFYACYMDV-OH; disulfide 3-9), in data set [5], the S entry was “Soluble”. In data set [2], this compound came in with a k off of 0.000808 s⁻¹ and a k on of 1110 M⁻¹ s⁻¹.

Consider `CSCC[C@H](NC(=O)[C@H](Cc1ccc(O)cc1)NC(=O)[C@@H]1CSSC[C@H](NC(=O)[C@@H](N)Cc2ccc(O)cc2)C(=O)N[C@@H](CC(=O)O)C(=O)NCC(=O)N[C@@H](Cc2ccccc2)C(=O)N[C@@H](Cc2ccc(O)cc2)C(=O)N[C@@H](C)C(=O)N1)C(=O)N[C@@H](CC(=O)O)C(=O)N[C@H](C(N)=O)C(C)C`, for which, in data set [3], the S entry is “Insoluble”. In data set [2], this compound showed a k off of 0.000294 s⁻¹ and a k on of 1960 M⁻¹ s⁻¹. The Inhibition in data set [4] is given as 59.6%.

Regarding `CSCC[C@H](NC(=O)[C@H](Cc1ccc(O)cc1)NC(=O)[C@@H]1CSSC[C@H](NC(=O)[C@@H](N)Cc2ccccc2)C(=O)NCC(=O)N[C@@H](CC(=O)O)C(=O)NCC(=O)N[C@@H](Cc2ccccc2)C(=O)N[C@@H](Cc2ccc(O)cc2)C(=O)N[C@@H](C)C(=O)N1)C(=O)N[C@@H](CC(=O)O)C(=O)N[C@H](C(=O)O)C(C)C` (H-FCGDGFYACYMDV-OH; disulfide 2-9), the S entry in data set [5] is listed as “Soluble”. In data set [2], this compound showed a k off of 0.000701 s⁻¹ and a k on of 922 M⁻¹ s⁻¹. Further, the Inhibition in data set [4] worked out at 18.4%.

On to `CSCC[C@H](NC(=O)[C@@H](Cc1ccc(O)cc1)NC(=O)[C@@H]1CSSC[C@H](NC(=O)[C@H](N)Cc2ccccc2)C(=O)N[C@@H](CC(=O)O)C(=O)NCC(=O)N[C@@H](Cc2ccccc2)C(=O)N[C@@H](Cc2ccc(O)cc2)C(=O)N[C@@H](C)C(=O)N1)C(=O)N[C@@H](CC(=O)O)C(=O)N[C@H](C(N)=O)C(C)C`, for which the S entry in data set [5] is given as “Soluble”. Further, in data set [2], the k off is 0.000603 s⁻¹ and the k on turned out to be 1720 M⁻¹ s⁻¹.

For the compound `CC(C)[C@H](NC(=O)[C@H](CC(=O)O)NC(=O)[C@H](CCCCN)NC(=O)[C@H](Cc1ccc(O)cc1)NC(=O)[C@@H]1CSSC[C@H](NC(=O)[C@@H](N)Cc2ccccc2)C(=O)N[C@@H](CC(=O)O)C(=O)NCC(=O)N[C@@H](Cc2ccccc2)C(=O)N[C@@H](Cc2ccc(O)cc2)C(=O)N[C@@H](C)C(=O)N1)C(=O)O` (H-FCDGFYACYKDV-OH; disulfide 2-8), the S entry in data set [5] is “Soluble”. In addition, in data set [2], the k off came out at 0.00125 s⁻¹ and the k on turned out to be 219 M⁻¹ s⁻¹. In data set [4], this compound returned an Inhibition of 8.4%.

In the case of `CSCC[C@H](NC(=O)[C@H](Cc1ccc(O)cc1)NC(=O)[C@@H]1CSSC[C@H](NC(=O)[C@@H](N)Cc2ccccc2)C(=O)N[C@@H](CC(=O)O)C(=O)NCC(=O)N[C@@H](Cc2ccccc2)C(=O)N[C@@H](Cc2ccc(O)cc2)C(=O)N[C@@H](C)C(=O)N1)C(=O)N[C@@H](CC(=O)O)C(=O)N[C@H](C(=O)N[C@@H](CCCCN)C(N)=O)C(C)C` (H-FCDGFYACYMDVK-NH2; disulfide 2-8), in data set [3], the S entry is given as “Insoluble”. Moreover, in data set [2], the k off worked out at 0.000512 s⁻¹ and the k on came to 617 M⁻¹ s⁻¹.

Regarding `CSCC[C@H](NC(=O)[C@H](Cc1ccc(O)cc1)NC(=O)[C@@H]1CSSC[C@H](NC(=O)[C@@H](N)Cc2ccccc2)C(=O)N[C@@H](CC(=O)O)C(=O)NCC(=O)N[C@@H](Cc2ccccc2)C(=O)N[C@@H](Cc2ccc(O)cc2)C(=O)N[C@@H](C)C(=O)N1)C(=O)N[C@@H](CC(=O)O)C(=O)N[C@H](C(N)=O)C(C)C`, the S result in data set [3] is “Insoluble”. In data set [2], the k off worked out at 0.000453 s⁻¹ and the k on came to 1410 M⁻¹ s⁻¹. In data set [4], the Inhibition is 35.5%.

The values are drawn from ChEMBL document CHEMBL1134548, “Disabling erbB receptors with rationally designed exocyclic mimetics of antibodies: structure-function analysis” (J Med Chem, 2001).
